Data published in ChEMBL document CHEMBL2176991 (J Med Chem, 2012).
Square brackets hold non-standard residues; d marks the D form. Peptide text beside a SMILES is read from it.

Legend:
[1] = system: LNCaP; assay: Cytotoxicity against human LNCAP cells assessed as growth inhibition after 72 hrs by MTT assay; type: functional, cell-based
Procedure, shortened: (§1)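 Cells plated in 96-well format: DU145 and PC3 at 1500/well, LNCaP at 2500/well on poly-lysine. After 24 h, medium was changed and peptide added for 72 h in RPMI 1640 (5% FBS for DU145, 10% for LNCaP and PC3). MTT at 1 mg/mL final for 4 h (DU145, LNCaP) or 6 h (PC3). Formazan dissolved in 2-propanol-HCl and signal normalized to vehicle (water, 0.1% DMSO). IC50 from curve fitting.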

[2] = system: DU-145; assay: Cytotoxicity against human DU145 cells assessed as growth inhibition after 72 hrs by MTT assay; type: functional, cell-based; settings: DU-145, 72 h; procedure, shortened: as §1
[3] = target: T1, Proprotein convertase subtilisin/kexin type 6 (Homo sapiens, UniProt P29122); assay: Competitive inhibition of human recombinant PACE4 expressed in Drosophila S2 cells using pyroGlu-Arg-Val-Lys-Arg-methyl-coumaryl-7-amide as substrate at pH 6.5 after 60 mins by spectrofluorometric analysis
T1 sequence (P29122 whole entry): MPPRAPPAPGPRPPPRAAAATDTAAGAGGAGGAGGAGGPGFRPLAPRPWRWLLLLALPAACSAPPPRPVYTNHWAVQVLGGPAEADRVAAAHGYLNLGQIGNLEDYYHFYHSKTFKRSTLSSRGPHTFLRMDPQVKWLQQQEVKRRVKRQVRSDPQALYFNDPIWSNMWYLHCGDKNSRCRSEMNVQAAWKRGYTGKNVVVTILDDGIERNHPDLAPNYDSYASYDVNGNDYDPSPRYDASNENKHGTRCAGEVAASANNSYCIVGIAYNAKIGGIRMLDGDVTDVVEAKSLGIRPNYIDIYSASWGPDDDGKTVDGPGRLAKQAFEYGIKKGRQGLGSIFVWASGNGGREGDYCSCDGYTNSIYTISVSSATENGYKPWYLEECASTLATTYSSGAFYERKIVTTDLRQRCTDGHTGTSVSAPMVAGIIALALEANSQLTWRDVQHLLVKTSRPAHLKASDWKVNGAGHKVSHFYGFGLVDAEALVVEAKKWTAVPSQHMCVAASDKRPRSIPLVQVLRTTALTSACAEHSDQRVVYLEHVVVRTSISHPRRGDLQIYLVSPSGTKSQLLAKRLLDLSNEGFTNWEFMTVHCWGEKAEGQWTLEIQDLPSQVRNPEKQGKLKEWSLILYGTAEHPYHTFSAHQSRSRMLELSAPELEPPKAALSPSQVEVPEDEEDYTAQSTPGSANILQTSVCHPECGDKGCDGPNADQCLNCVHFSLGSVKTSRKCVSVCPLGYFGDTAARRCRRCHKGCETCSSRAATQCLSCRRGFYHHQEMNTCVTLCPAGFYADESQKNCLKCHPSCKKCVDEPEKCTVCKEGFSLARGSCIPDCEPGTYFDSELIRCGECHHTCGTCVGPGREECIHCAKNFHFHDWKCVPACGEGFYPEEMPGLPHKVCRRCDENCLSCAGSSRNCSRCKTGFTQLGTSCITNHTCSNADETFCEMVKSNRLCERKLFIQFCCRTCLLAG
Procedure, shortened: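 Soluble human PACE4 purified from S2 conditioned medium, assayed in 20 mM Bis-Tris pH 6.5, 1 mM CaCl₂, 1.8 mg/mL BSA with 100 μM substrate, 37 °C, 60 min. Real-time fluorescence read; inhibitors added at decreasing concentrations. Ki from IC50 by Cheng–Prusoff, Km 3.5 μM. Means of three independent experiments.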

[4] = organism: Homo sapiens; assay: Selectivity ratio of Ki for human recombinant furin to Ki for human recombinant PACE4
[5] = target: Furin (Homo sapiens, UniProt P09958); assay: Competitive inhibition of human recombinant furin expressed in Drosophila S2 cells using pyroGlu-Arg-Val-Lys-Arg-methyl-coumaryl-7-amide as substrate at pH 7.5 after 60 mins by spectrofluorometric analysis
Sequence of Furin (P09958 whole entry): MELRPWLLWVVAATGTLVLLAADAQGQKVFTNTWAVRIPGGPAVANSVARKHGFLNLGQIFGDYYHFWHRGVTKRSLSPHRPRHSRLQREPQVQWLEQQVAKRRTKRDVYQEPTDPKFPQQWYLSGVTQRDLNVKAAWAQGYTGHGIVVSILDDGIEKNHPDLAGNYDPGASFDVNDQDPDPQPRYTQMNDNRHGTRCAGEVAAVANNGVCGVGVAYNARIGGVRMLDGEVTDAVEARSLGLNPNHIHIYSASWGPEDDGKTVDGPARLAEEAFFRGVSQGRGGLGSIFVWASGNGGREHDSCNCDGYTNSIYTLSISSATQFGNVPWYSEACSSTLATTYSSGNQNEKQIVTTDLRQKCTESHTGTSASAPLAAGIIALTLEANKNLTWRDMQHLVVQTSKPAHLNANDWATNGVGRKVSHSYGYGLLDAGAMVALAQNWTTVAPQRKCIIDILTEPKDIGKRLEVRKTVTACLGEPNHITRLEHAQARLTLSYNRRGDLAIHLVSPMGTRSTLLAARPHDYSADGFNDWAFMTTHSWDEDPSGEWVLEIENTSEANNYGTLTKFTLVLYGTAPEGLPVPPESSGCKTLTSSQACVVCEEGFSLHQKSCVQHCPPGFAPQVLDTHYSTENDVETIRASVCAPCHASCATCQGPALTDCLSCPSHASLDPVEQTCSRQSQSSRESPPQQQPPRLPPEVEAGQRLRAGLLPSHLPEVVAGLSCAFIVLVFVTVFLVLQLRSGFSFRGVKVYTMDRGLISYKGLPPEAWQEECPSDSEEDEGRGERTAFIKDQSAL
Procedure, shortened: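 Recombinant soluble human furin from S2 medium, tested in 100 mM Hepes pH 7.5, 1 mM CaCl₂, 1 mM β-mercaptoethanol, 1.8 mg/mL BSA; substrate 100 μM, 37 °C, 60 min, kinetic fluorescence read. Inhibitors added at decreasing concentrations. Ki derived from IC50 by Cheng–Prusoff using Km 4.61 μM; three independent experiments.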

Ratio Ki [4]	SMILES	IC50 [1] [nM]	IC50 [2] [nM]	Ki [3] [nM]	Ki [5] [nM]
	CC(=O)N[C@@H](CC(C)C)C(=O)N[C@@H](CC(C)C)C(=O)N[C@@H](CC(C)C)C(=O)N[C@@H](CC(C)C)C(=O)N[C@@H](CCCNC(=N)N)C(=O)N[C@H](C(=O)N[C@@H](CCCCN)C(=O)N[C@H](CCCNC(=N)N)C(N)=O)C(C)C (Ac-LLLLRVK[dR]-NH2)	390000	440000		
2.7	CC(C)[C@H](N)C(=O)N[C@@H](CCCCN)C(=O)N[C@@H](CCCNC(=N)N)C(=O)N[C@@H](CCCNC(=N)N)C(=O)N[C@H](C(=O)N[C@@H](CCCCN)C(=O)N[C@@H](CCCNC(=N)N)C(=O)O)C(C)C (H-VKRRVKR-OH)				
	CC(=O)OCCOCCOCCOCCOCCOCCOCCOCCN[C@@H](CC(C)C)C(=O)N[C@@H](CC(C)C)C(=O)N[C@@H](CC(C)C)C(=O)N[C@@H](CC(C)C)C(=O)N[C@@H](CCCNC(=N)N)C(=O)N[C@H](C(=O)N[C@@H](CCCCN)C(=O)N[C@@H](CCCNC(=N)N)C(N)=O)C(C)C		> 500000	19	480
2.2	CC(C)[C@H](N)C(=O)N[C@@H](CCCCN)C(=O)N[C@@H](CCCCN)C(=O)N[C@@H](CCCNC(=N)N)C(=O)N[C@H](C(=O)N[C@@H](CCCCN)C(=O)N[C@@H](CCCNC(=N)N)C(=O)O)[C@@H](C)O (H-VKKRTKR-OH)				
	CC(=O)N[C@@H](CC(C)C)C(=O)N[C@@H](CC(C)C)C(=O)N[C@@H](CCCN=C(N)N)C(=O)N[C@H](C(=O)N[C@@H](CCCCN)C(=O)N[C@@H](CCCN=C(N)N)C(N)=O)C(C)C			240	900
	CC(=O)CCCCCCCCN[C@@H](CC(C)C)C(=O)N[C@@H](CC(C)C)C(=O)N[C@@H](CC(C)C)C(=O)N[C@@H](CC(C)C)C(=O)N[C@@H](CCCNC(=N)N)C(=O)N[C@H](C(=O)N[C@@H](CCCCN)C(=O)N[C@@H](CCCNC(=N)N)C(N)=O)C(C)C		80000	23	500
1.3	CC(C)C[C@H](N)C(=O)N[C@@H](CCCNC(=N)N)C(=O)N[C@@H](CCCNC(=N)N)C(=O)N[C@@H](CCCNC(=N)N)C(=O)N[C@H](C(=O)N[C@@H](CCCCN)C(=O)N[C@@H](CCCNC(=N)N)C(=O)O)C(C)C (H-LRRRVKR-OH)				

SMILES	Ratio Ki [4]	IC50 [1] [nM]	IC50 [2] [nM]	Ki [3] [nM]	Ki [5] [nM]
CC(C)C[C@H](NC(=O)[C@@H](N)CC(C)C)C(=O)N[C@@H](CCCNC(=N)N)C(=O)N[C@@H](CCCNC(=N)N)C(=O)N[C@@H](C)C(=O)N[C@@H](CCCCN)C(=O)N[C@@H](CCCNC(=N)N)C(=O)O (H-LLRRAKR-OH)	36			0.34	
C[C@H](N)C(=O)N[C@@H](CCCCN)C(=O)N[C@@H](CCCNC(=N)N)C(=O)N[C@@H](CCCNC(=N)N)C(=O)N[C@H](C(=O)N[C@@H](CCCCN)C(=O)N[C@@H](CCCNC(=N)N)C(=O)O)[C@@H](C)O (H-AKRRTKR-OH)	4.2			0.4	
